This is a sample that favours compounds with a hit; in the whole collection about 2.3% have one here.
TRPC6 activator: activates the mouse TRPC6 cation channel; Q61143; HEK293-TRPC6 membrane potential dye fluorescence; active compounds read high; B-score at 10 µM; 310,000 tested, 0.13% active;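 active means B-score of the integrated fluorescence ratio above library mean plus 3 SD, and starting fluorescence ratio within library mean plus 5 SD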;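 further: higher score means more depolarization so channel activation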
Target sequence (Q61143 whole entry, looked up): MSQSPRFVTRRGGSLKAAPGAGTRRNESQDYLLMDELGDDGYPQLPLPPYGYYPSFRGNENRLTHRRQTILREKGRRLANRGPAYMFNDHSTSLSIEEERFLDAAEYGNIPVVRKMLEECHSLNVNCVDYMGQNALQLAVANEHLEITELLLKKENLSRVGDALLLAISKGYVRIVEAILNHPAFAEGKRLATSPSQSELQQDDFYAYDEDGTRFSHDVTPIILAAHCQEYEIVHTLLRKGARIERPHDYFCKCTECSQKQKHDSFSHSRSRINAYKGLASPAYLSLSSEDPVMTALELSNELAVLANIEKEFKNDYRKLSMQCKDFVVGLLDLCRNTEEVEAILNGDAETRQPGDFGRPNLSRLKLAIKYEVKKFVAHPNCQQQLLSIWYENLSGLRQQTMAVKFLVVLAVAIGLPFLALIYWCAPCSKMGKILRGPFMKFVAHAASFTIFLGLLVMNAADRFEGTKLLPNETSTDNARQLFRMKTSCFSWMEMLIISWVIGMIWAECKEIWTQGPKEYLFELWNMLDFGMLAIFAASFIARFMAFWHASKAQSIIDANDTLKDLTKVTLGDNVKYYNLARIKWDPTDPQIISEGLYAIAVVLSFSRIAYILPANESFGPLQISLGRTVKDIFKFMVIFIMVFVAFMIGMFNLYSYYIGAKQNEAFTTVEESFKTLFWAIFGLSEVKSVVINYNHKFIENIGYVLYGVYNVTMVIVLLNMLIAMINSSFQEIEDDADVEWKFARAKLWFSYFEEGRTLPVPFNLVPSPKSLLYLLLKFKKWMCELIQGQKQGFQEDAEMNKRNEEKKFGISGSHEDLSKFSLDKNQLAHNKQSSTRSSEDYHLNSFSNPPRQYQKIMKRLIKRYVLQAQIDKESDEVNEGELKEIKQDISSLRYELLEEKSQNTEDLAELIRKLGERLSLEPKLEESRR
TRPC6 inh: inhibitors of mouse TRPC6 channel; Q61143; HEK293-TRPC6, membrane potential dye, ACh-evoked depolarization; active compounds read low; B-score at 10 µM; 310,000 tested, 1.1% active;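 active means B-score under library mean minus 3 SD, initial fluorescence not abnormally high, positive integrated signal ratio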;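 further: B-score derived from integrated fluorescence ratio over the kinetic read; more negative B-score means stronger inhibition of depolarization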
TRPC4 potent: allosteric potentiators of mouse TRPC4 channel; Q9QUQ5; HEK293 TRPC4beta/mu-opioid, DAMGO EC20, Fluo-4 Ca2+ flux; active compounds read high; B-score at 10 µM; 310,000 tested, 0.42% active;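 active means B-score of calcium response area above 5 SD of library B-scores, with initial fluorescence ratio within 5 SD of library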
TRPC4 agonist: opens the mouse TRPC4 cation channel; HEK293 TRPC4beta/mu-opioid, Fluo4 calcium fluorescence; active compounds read high; 310,000 tested, 0.49% active; B-score at 10 µM; Q9QUQ5;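 active means B-score above 5 SD of library B-scores, and initial fluorescence ratio not above library mean plus 5 SD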;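 further: positive B-score marks a calcium rise read as TRPC4 activation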
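Test system: HEK293 cells stably co-expressing mouse TRPC4beta and mu-opioid receptor | Schedule: Fluo4 dye loading 45 min at room temperature, 110 s recording | Measured by: Kinetic Fluo4 calcium fluorescence, 5 s baseline at 1 Hz | Evaluation: B score of integrated ratio | Controls: Buffer (low) and maximal DAMGO (high)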
TRPC4 block: TRPC4 (mouse) channel inhibition; 300,000 tested, 0.39% active; HEK293 TRPC4beta/mu-opioid, DAMGO-evoked Fluo4 calcium flux; active compounds read low; B-score at 10 µM; Q9QUQ5; AID 2247;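 active means B-score over 3 SD under the library average, no early fluorescence shift, positive overall ratio signal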
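test system = HEK293 cells with stable TRPC4beta plus mu-opioid receptor expression | detection = Fluo4 Ca2+ flux fluorescence | read-out = integrated fluorescence ratio relative to baseline, converted to per-well B score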
Hits are given with their value.

Screening CCN(CC(=O)NCc1ccc(Cl)cc1)S(=O)(=O)c1ccc(NC(C)=O)cc1 returned TRPC6 activator inactive, TRPC6 inh inactive, TRPC4 potent inactive, TRPC4 agonist inactive and TRPC4 block inactive.
Screening Cc1oc(-c2ccc(Cl)cc2)nc1CS(=O)CC(=O)NCCCN(C)C1CCCCC1 (stereo not given) returned TRPC6 activator inactive, TRPC6 inh inactive, TRPC4 potent 16, TRPC4 agonist inactive and TRPC4 block inactive.
For Cc1cc(C)cc(C(=O)N[C@@H](C)C(=O)N2CCC3(CC2)NCCc2[nH]cnc23)c1 the results were TRPC6 activator inactive, TRPC6 inh inactive, TRPC4 potent inactive, TRPC4 agonist inactive and TRPC4 block inactive.
Screening Cc1c(CCOC(=O)C23CC4CC(CC(C)(C4)C2)C3)sc[n+]1Cc1ccccc1 returned TRPC6 activator inactive, TRPC6 inh inactive, TRPC4 potent inactive, TRPC4 agonist inactive and TRPC4 block inactive.
CSc1ccc(CN(C)C(C)C(=O)NCc2ccccc2)cc1 (stereo not given) was read as TRPC6 activator inactive, TRPC6 inh inactive, TRPC4 potent inactive, TRPC4 agonist inactive and TRPC4 block inactive.
CC(OC(=O)CNC(=O)c1ccccc1F)C(=O)Nc1nc(-c2ccccc2)cs1 (stereo not given) was read as TRPC6 activator inactive, TRPC6 inh inactive, TRPC4 potent inactive, TRPC4 agonist inactive and TRPC4 block -6.
`Fc1ccc(-n2cc(CNCCc3ccncc3)c(-c3ccccc3Cl)n2)cc1` gave TRPC6 activator inactive, TRPC6 inh inactive, TRPC4 potent inactive, TRPC4 agonist inactive and TRPC4 block -6.
CNC(=O)COc1ccc2oc3c(c2c1)CCCC3 was read as TRPC6 activator inactive, TRPC6 inh inactive, TRPC4 potent inactive, TRPC4 agonist inactive and TRPC4 block -6.
For COc1ccc(N2CCN(C(CNC(=O)C(C)C)c3ccc4c(c3)OCO4)CC2)cc1 (stereo not given) the results were TRPC6 activator inactive, TRPC6 inh inactive, TRPC4 potent inactive, TRPC4 agonist 51 and TRPC4 block inactive.
`Fc1ccc(C(c2nnnn2Cc2cccs2)N2CCN(C3CCCCC3)CC2)cc1` (stereo not given) gave TRPC6 activator inactive, TRPC6 inh inactive, TRPC4 potent inactive, TRPC4 agonist 138 and TRPC4 block inactive.
Screening Cc1cc(C)c(C#N)c(SCCN2CCOCC2)n1 returned TRPC6 activator inactive, TRPC6 inh inactive, TRPC4 potent inactive, TRPC4 agonist inactive and TRPC4 block inactive.
`COc1cc(C(=O)NC(=S)NNC(=O)[C@H]2C[C@@H]2c2ccccc2)cc(OC)c1OC` gave TRPC6 activator inactive, TRPC6 inh inactive, TRPC4 potent inactive, TRPC4 agonist 160 and TRPC4 block inactive.
Screening CC1=NN(c2ccccc2)C(=O)/C1=C\C=C1\N(C)c2ccccc2C1(C)C returned TRPC6 activator inactive, TRPC6 inh inactive, TRPC4 potent inactive, TRPC4 agonist 58 and TRPC4 block inactive.
CCn1cc(CN2CCCC(C(=O)Nc3cccc(-c4cc5ccccc5[nH]4)c3)C2)c(C)n1 (stereo not given) was read as TRPC6 activator inactive, TRPC6 inh inactive, TRPC4 potent inactive, TRPC4 agonist inactive and TRPC4 block inactive.
`Cc1cccc(Nc2ccncc2S(N)(=O)=O)c1` gave TRPC6 activator inactive, TRPC6 inh inactive, TRPC4 potent inactive, TRPC4 agonist inactive and TRPC4 block inactive.
`COc1cc(/C=C2/C(=O)NN(c3cccc(C)c3)C2=O)ccc1OC(=O)c1ccco1` gave TRPC6 activator inactive, TRPC6 inh inactive, TRPC4 potent 22, TRPC4 agonist inactive and TRPC4 block inactive.
For Cc1ccc(Cl)cc1N1CCN(Cc2nc3c(c(=O)[nH]c(=O)n3C)n2Cc2ccccc2F)CC1 the results were TRPC6 activator inactive, TRPC6 inh inactive, TRPC4 potent 26, TRPC4 agonist inactive and TRPC4 block inactive.
For CCCCCn1c(CN2CCN(c3cc(Cl)ccc3C)CC2)nc2c1c(=O)[nH]c(=O)n2C the results were TRPC6 activator inactive, TRPC6 inh inactive, TRPC4 potent inactive, TRPC4 agonist inactive and TRPC4 block inactive.
For CN(C)CCN(C(=O)c1cccc(Cl)c1)c1nc2c(Cl)cccc2s1 the results were TRPC6 activator inactive, TRPC6 inh inactive, TRPC4 potent 11, TRPC4 agonist inactive and TRPC4 block inactive.
For CCCCCC(=O)NNC(=S)NC(=O)c1ccccc1[N+](=O)[O-] the results were TRPC6 activator inactive, TRPC6 inh inactive, TRPC4 potent inactive, TRPC4 agonist inactive and TRPC4 block inactive.

Compound activity: PubChem, Johns Hopkins Ion Channel Center
